According to ChEMBL document CHEMBL3588764, “Fluoro-substituted phenylazocarboxamides: Dopaminergic behavior and N-arylating properties for irreversible binding” (Bioorg Med Chem, 2015):

Columns and labels:
Homo sapiens [1] = species on record: Homo sapiens; assay: Selectivity index, ratio of Ki for human dopamine D2 short receptor to Ki for human dopamine D3 receptor
How it was run: (§1)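 Ratio of Ki at D2long or D2short to Ki at D3, with both Ki values from [³H]spiperone competition on CHO membranes stably expressing the human receptors.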

D(2) dopamine receptor [2] = molecular target: T1, D(2) dopamine receptor (Homo sapiens, UniProt P14416); assay: Displacement of [3H]spiperone from human dopamine D2 short receptor expressed in CHO cell membranes
How it was run: (§2)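 Membranes of CHO cells stably expressing each human receptor; [³H]spiperone final 0.1–0.2 nM (D2long), 0.2 nM (D2short), 0.2–0.4 nM (D3), 0.15–0.35 nM (D4.4), set by K_D. Protein per well 4–6, 1–4, 1–6 and 5–6 µg respectively. EC50 from competition curves by non-linear regression, converted to Ki with Cheng–Prusoff; Ki mean of 3–7 independent experiments in triplicate.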

D(3) dopamine receptor [3] = molecular target: T2, D(3) dopamine receptor (Homo sapiens, UniProt P35462); assay: Displacement of [3H]spiperone from human dopamine D3 receptor expressed in CHO cell membranes; how it was run: as §2
[4] = test system: D(3) dopamine receptor (Homo sapiens), P35462 [L89K]; assay: Activation of human dopamine D3 receptor L89K mutant expressed in HEK293 cells co-expressing GaqG66Di5- incubated for 120 mins by scintillation counting based myo-[3H]inositol phosphate accumulation assay relative to control; format: functional, cell-based
How it was run: (§3)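 HEK293T cells transiently co-transfected with human D3 (wild type or L89K mutant) plus GαqG66Di5; 24 h later seeded and labelled with myo-[³H]inositol. Next day, compounds in Tris/EDTA/MgCl2/DTT buffer pH 7.4 with 10 mM LiCl for 120 min at 37 °C. Total IP isolated by anion exchange and counted by scintillation; expressed as fold over basal (unstimulated = 1).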

D(3) dopamine receptor [5] = molecular target: T2, D(3) dopamine receptor; assay: Activation of wild type human dopamine D3 receptor expressed in HEK293 cells co-expressing GaqG66Di5- incubated for 120 mins by scintillation counting based myo-[3H]inositol phosphate accumulation assay relative to quinpirole; format: functional, cell-based; how it was run: as §3
D(4) dopamine receptor = molecular target: T3, D(4) dopamine receptor (Homo sapiens, UniProt P21917); assay: Displacement of [3H]spiperone from human dopamine D4.4 receptor expressed in CHO cell membranes; how it was run: as §2
T3 sequence (P21917 whole entry): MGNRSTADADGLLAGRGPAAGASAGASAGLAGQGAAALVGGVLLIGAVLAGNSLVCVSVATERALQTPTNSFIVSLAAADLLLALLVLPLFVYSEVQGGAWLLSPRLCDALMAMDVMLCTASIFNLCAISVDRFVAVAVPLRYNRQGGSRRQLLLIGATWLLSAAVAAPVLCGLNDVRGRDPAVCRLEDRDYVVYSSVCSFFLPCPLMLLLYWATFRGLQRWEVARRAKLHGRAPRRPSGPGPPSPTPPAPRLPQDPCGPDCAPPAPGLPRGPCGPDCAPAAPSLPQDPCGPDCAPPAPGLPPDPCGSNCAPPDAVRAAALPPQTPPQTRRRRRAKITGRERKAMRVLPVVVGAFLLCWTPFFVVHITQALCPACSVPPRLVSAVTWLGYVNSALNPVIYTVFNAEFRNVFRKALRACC

D(2) dopamine receptor [6] = molecular target: T1, D(2) dopamine receptor; assay: Displacement of [3H]spiperone from human dopamine D2 long receptor expressed in CHO cell membranes; how it was run: as §2
D(3) dopamine receptor [7] = molecular target: D(3) dopamine receptor (Homo sapiens, UniProt P35462, L89K); assay: Activation of human dopamine D3 receptor L89K mutant expressed in HEK293 cells co-expressing GaqG66Di5- incubated for 120 mins by scintillation counting based myo-[3H]inositol phosphate accumulation assay; format: functional, cell-based
D(3) dopamine receptor [8] = molecular target: T2, D(3) dopamine receptor; assay: Activation of wild type human dopamine D3 receptor expressed in HEK293 cells co-expressing GaqG66Di5- incubated for 120 mins by scintillation counting based myo-[3H]inositol phosphate accumulation assay; format: functional, cell-based
Homo sapiens [9] = species on record: Homo sapiens; assay: Selectivity index, ratio of Ki for human dopamine D2 long receptor to Ki for human dopamine D3 receptor; how it was run: as §1
[10] = Displacement of [3H][…] from porcine cerebral cortex 5HT1A receptor; format: tissue-based, Sus scrofa
How it was run: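 Porcine cerebral cortex homogenates as receptor source; [³H][…] at 0.2–0.33 nM for 5-HT1A. Protein measured by Lowry against bovine serum albumin. Competition curves fitted by non-linear regression, EC50 converted to Ki via Cheng–Prusoff.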

[11] = Displacement of [3H]prazosin from porcine cerebral cortex alpha1 adrenoceptor; format: tissue-based, Sus scrofa
[12] = molecular target: 5-hydroxytryptamine receptor 2A (Homo sapiens, UniProt P28223); assay: Displacement of [3H]ketanserin from human 5HT2A receptor expressed in HEK293 cell membranes
How it was run: (§4)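 Homogenates from HEK 293 cells transiently transfected (calcium phosphate) with the human receptor gene in pcDNA3.1. [³H]SCH23390 at 0.3–0.7 nM (D1) or 0.4–0.5 nM (D5); [³H]ketanserin at 0.3–0.5 nM (5-HT2A). Competition curves fitted by non-linear regression, EC50 converted to Ki via Cheng–Prusoff.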

D(1B) dopamine receptor = D(1B) dopamine receptor (Homo sapiens, UniProt P21918); assay: Displacement of [3H]SCH23390 from human dopamine D5 receptor expressed in HEK293 cell membranes; how it was run: as §4
D(1A) dopamine receptor = D(1A) dopamine receptor (Homo sapiens, UniProt P21728); assay: Displacement of [3H]SCH23390 from human dopamine D1 receptor expressed in HEK293 cell membranes; how it was run: as §4
Chain of D(1A) dopamine receptor (P21728 whole entry): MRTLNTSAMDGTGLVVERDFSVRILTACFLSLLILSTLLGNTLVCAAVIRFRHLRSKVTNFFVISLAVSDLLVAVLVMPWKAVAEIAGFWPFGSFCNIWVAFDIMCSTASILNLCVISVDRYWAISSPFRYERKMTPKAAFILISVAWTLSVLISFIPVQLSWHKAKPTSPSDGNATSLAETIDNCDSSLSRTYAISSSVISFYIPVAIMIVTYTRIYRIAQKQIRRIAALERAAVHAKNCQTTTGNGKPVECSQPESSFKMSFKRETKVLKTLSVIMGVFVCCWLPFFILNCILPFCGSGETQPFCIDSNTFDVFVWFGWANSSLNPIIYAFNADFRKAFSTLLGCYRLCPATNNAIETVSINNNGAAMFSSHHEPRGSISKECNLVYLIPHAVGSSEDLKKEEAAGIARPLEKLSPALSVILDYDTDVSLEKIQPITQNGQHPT

T1 sequence (P14416 whole entry): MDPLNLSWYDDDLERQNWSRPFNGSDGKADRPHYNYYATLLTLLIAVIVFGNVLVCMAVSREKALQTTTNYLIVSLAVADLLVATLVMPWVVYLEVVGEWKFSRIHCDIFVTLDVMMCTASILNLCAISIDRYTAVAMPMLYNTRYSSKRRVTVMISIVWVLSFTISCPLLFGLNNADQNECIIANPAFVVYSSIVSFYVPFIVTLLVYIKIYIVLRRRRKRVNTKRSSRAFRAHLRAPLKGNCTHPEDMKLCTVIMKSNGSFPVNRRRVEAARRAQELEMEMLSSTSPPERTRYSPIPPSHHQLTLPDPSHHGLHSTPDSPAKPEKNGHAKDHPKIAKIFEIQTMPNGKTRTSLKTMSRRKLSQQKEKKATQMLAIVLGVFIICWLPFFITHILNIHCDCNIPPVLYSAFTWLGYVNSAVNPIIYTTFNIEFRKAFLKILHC
Chain of 5-hydroxytryptamine receptor 2A (P28223 whole entry): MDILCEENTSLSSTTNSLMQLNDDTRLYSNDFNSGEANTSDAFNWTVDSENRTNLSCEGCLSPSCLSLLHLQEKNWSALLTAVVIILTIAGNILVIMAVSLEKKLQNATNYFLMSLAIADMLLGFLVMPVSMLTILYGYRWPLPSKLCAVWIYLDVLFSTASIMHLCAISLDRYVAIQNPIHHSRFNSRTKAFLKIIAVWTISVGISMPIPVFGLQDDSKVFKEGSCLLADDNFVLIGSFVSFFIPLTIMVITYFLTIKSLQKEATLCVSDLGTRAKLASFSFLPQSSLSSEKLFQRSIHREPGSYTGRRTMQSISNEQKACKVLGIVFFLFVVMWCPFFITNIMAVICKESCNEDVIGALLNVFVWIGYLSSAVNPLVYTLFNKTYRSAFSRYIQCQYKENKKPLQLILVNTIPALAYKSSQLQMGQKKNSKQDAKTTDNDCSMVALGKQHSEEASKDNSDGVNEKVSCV
Chain of D(1B) dopamine receptor (P21918 whole entry): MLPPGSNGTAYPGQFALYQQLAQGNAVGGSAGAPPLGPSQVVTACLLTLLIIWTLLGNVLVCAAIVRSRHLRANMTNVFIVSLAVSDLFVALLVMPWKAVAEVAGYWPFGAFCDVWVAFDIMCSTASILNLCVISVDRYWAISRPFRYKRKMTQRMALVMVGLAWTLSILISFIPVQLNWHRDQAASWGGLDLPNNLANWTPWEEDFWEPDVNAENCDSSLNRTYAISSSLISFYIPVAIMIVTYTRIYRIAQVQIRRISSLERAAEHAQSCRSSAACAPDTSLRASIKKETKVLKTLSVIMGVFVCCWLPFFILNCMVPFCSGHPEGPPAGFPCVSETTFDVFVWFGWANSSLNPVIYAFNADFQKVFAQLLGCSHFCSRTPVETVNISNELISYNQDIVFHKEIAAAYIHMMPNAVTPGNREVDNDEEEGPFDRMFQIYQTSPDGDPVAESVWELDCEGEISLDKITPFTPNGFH
Chain of D(3) dopamine receptor (Homo sapiens), P35462 [L89K] (P35462 as listed by the source): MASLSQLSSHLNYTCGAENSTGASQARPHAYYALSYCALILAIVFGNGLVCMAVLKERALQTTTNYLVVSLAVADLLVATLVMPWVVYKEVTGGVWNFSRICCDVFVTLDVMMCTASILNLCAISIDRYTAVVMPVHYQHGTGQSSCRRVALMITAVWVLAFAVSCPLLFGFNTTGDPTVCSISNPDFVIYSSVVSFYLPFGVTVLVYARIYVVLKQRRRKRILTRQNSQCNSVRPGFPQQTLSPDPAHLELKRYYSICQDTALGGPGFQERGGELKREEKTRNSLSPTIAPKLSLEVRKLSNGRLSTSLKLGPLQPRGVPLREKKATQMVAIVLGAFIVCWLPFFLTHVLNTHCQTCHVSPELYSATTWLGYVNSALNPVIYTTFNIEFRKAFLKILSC
Chain of D(3) dopamine receptor (Homo sapiens, UniProt P35462, L89K) (P35462 as listed by the source L89K): as the sequence (P35462 as listed by the source) above
T2 sequence (P35462 whole entry): as the sequence (P35462 as listed by the source) above, with S9G, K89L counted along it

| Ratio Ki (Homo sapiens [1]) | Ki (D(2) dopamine receptor [2]) | Ki (D(3) dopamine receptor [3]) | Efficacy [4] | Efficacy (D(3) dopamine receptor [5]) | Ki (D(4) dopamine receptor) | Ki (D(2) dopamine receptor [6]) | EC50 (D(3) dopamine receptor [7]) | EC50 (D(3) dopamine receptor [8]) | Ratio Ki (Homo sapiens [9]) | Ki [10] | Ki [11] | Ki [12] | Ki (D(1B) dopamine receptor) | Ki (D(1A) dopamine receptor) | SMILES |
| --- | --- | --- | --- | --- | --- | --- | --- | --- | --- | --- | --- | --- | --- | --- | --- |
| 2.4 | 12 nM | 4.9 nM | 101% | 90% | 40 nM | 40 nM | 114 nM | 11 nM | 8.2 |  |  |  |  |  | CCCN(CCCCNC(=O)/N=N/c1cc(F)c(F)c(F)c1)C1Cc2ccccc2C1 |
| 6.8 | 9.5 nM | 1.4 nM |  |  | 47 nM | 6.6 nM |  |  | 4.7 |  |  |  |  |  | COc1ccccc1N1CCN(CCCCNC(=O)/N=N/c2cc(F)c(F)c(F)c2)CC1 |
| 0.93 | 13 nM | 14 nM |  |  | 1.4 nM | 43 nM |  |  | 3.1 | 4.3 nM | 58 nM | 210 nM | 11000 nM | 2200 nM | CCCN(CCNC(=O)/C=C/c1ccc(F)cc1)C1Cc2ccccc2C1 |
| 9.4 | 2.9 nM | 0.31 nM |  |  | 16 nM | 19 nM |  |  | 61 | 5 nM | 120 nM | 89 nM | 2900 nM | 1300 nM | CCCN(CCCCNC(=O)/C=C/c1ccc(F)cc1)C1Cc2ccccc2C1 |
| 3 | 8.5 nM | 2.8 nM |  |  | 2 nM | 3.9 nM |  |  | 1.4 |  |  |  |  |  | CCCN(CCNC(=O)/N=N/c1ccc(F)c(F)c1)C1Cc2ccccc2C1 |
| 2.9 | 4 nM | 1.4 nM |  |  | 0.99 nM | 5 nM |  |  | 3.6 |  |  |  |  |  | CCCN(CCNC(=O)/N=N/c1ccc(F)cc1)C1Cc2ccccc2C1 |
| 16 | 12 nM | 0.72 nM |  |  | 36 nM | 7.5 nM |  |  | 10 |  |  |  |  |  | COc1ccccc1N1CCN(CCCCNC(=O)/N=N/c2ccc(F)c(F)c2)CC1 |
| 0.84 | 73 nM | 87 nM |  |  | 10 nM | 110 nM |  |  | 1.3 | 3.3 nM | 900 nM | 510 nM | 3800 nM | 2600 nM | CCCN(CCNC(=O)/N=N/c1cc(F)c(F)c(F)c1)C1Cc2ccccc2C1 |
| 6.5 | 13 nM | 2 nM | 77% | 94% | 31 nM | 25 nM | 79 nM | 6.1 nM | 13 |  |  |  |  |  | CCCN(CCCCNC(=O)/N=N/c1ccc(F)c(F)c1)C1Cc2ccccc2C1 |
| 42 | 36 nM | 0.85 nM | 81% | 84% | 34 nM | 23 nM | 68 nM | 2.6 nM | 27 | 5.8 nM | 170 nM | 550 nM | 7000 nM | 3300 nM | CCCN(CCCCNC(=O)/N=N/c1ccc(F)cc1)C1Cc2ccccc2C1 |

| SMILES | Ratio Ki (Homo sapiens [1]) | Ki (D(2) dopamine receptor [2]) | Ki (D(3) dopamine receptor [3]) | Efficacy [4] | Efficacy (D(3) dopamine receptor [5]) | Ki (D(4) dopamine receptor) | Ki (D(2) dopamine receptor [6]) | EC50 (D(3) dopamine receptor [7]) | EC50 (D(3) dopamine receptor [8]) | Ratio Ki (Homo sapiens [9]) | Ki [10] | Ki [11] | Ki [12] | Ki (D(1B) dopamine receptor) | Ki (D(1A) dopamine receptor) |
| --- | --- | --- | --- | --- | --- | --- | --- | --- | --- | --- | --- | --- | --- | --- | --- |
| COc1ccccc1N1CCN(CCCCNC(=O)/N=N/c2ccc(F)cc2)CC1 | 11 | 34 nM | 3 nM |  |  |  |  |  |  | 13 | 3.3 nM | 5.2 nM |  |  |  |
